From ChEMBL document CHEMBL3124834, “Development of tag-free photoprobes for studies aimed at identifying the target of novel Group A Streptococcus antivirulence agents” (Bioorg Med Chem Lett, 2014)

Legend:
Streptococcus pyogenes = experiment: Growth inhibition of Streptococcus pyogenes UMAA2616 at 50 uM after 24 hrs relative to control; format: organism-based
[1] = target: T1, Streptokinase (Streptococcus pyogenes) (UniProt P96471); experiment: Inhibition of Streptococcus pyogenes UMAA2616 streptokinase assessed as plasmin activity in human plasma at 5 uM after 24 hrs by colorimetric analysis relative to control
T1 sequence (whole entry): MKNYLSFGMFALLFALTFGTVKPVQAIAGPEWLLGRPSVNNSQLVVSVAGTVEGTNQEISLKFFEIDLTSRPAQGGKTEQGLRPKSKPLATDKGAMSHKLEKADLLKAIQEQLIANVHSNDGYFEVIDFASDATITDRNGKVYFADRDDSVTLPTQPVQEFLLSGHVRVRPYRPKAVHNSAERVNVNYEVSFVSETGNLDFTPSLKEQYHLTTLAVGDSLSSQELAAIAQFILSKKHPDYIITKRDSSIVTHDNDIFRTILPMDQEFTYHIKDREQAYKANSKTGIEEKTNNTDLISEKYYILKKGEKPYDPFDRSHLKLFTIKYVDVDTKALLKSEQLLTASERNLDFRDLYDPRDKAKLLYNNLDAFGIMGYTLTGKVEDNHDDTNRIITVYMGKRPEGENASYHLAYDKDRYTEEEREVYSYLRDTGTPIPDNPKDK
Outline: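 GAS cultures incubated 24 hours with 5 μM compound. Culture supernatant was mixed with human plasma, and the resulting plasmin activity was followed by turnover of a plasmin-specific chromogenic substrate, read as absorbance at 405 nm. Value is the activity of the treated culture divided by that of a DMSO-treated control culture, ± standard deviation.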

Streptokinase = target: T2, Streptokinase (Streptococcus pyogenes, UniProt P96471); experiment: Inhibition of Streptococcus pyogenes UMAA2616 streptokinase assessed as plasmin activity in human plasma after 24 hrs by colorimetric analysis
T2 sequence (P96471 whole entry): T1 sequence (whole entry)
Outline: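 GAS culture grown 24 h with test compound (5 μM for ratio data); culture supernatant mixed with human plasma and resulting plasmin activity read as turnover of plasmin-specific chromogenic substrate at A405. Reported as SK activity relative to DMSO-treated control culture; IC50 taken as concentration giving 50% of maximal inhibition of SK expression; ± standard deviation.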

Row | SMILES | T/C (Streptococcus pyogenes) | T/C [1] | IC50 (Streptokinase) [nM]
1 | C#CCSc1nc2c(c(=O)n1CC=C)C(C)(C)Cc1cc(OCCC3(C)N=N3)ccc1-2 | 0.96 | 1.07 | –
2 | C#CCOc1ccc2c(c1)CC(C)(C)c1c-2nc(SCCC2(C)N=N2)n(CC=C)c1=O | 1.02 | 0.89 | –
3 | C=CCn1c(SCC)nc2c(c1=O)C(C)(C)Cc1ccc(OC)cc1-2 | 0.73 | 0.1 | 1300
4 | C#CCOCCOc1ccc2c(c1)CC(C)(C)c1c-2nc(SCCC2(C)N=N2)n(CC=C)c1=O | 1.01 | 0.71 | –
5 | C#CCOCCSc1nc2c(c(=O)n1CC=C)C(C)(C)Cc1ccc(N=[N+]=[N-])cc1-2 | 0.98 | 0.3 | 190
6 | C#CCOCCSc1nc2c(c(=O)n1CC=C)C(C)(C)Cc1cc(OCCC3(C)N=N3)ccc1-2 | 1.07 | 0.49 | 330
7 | C#CCOCCSc1nc2c(c(=O)n1CC=C)C(C)(C)Cc1cc(C(=O)c3ccccc3)ccc1-2 | 0.94 | 0.51 | 3800
8 | C#CCSc1nc2c(c(=O)n1CC=C)C(C)(C)Cc1cc(C(=O)c3ccccc3)ccc1-2 | 1.09 | 0.77 | –
